In ChEMBL document CHEMBL2146441, “2,6-Disubstituted imidazo[2,1-b][1,3,4]thiadiazoles: search for anticancer agents” (2012):

Experiments:
Format in all cases: functional
[1] = test system: EKVX; assay: Cytotoxicity against human EKVX cells assessed as cell growth at 10^-4 M after 48 hrs by SRB assay; conditions: read-out: Activity
Outline: (§1)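 NCI-60 screen: lines kept in RPMI 1640 with 5% FBS, seeded at 5000–40,000 cells/well by doubling time, preincubated 24 h at 37 °C in 5% CO2. Time-zero plates TCA-fixed at drug addition. DMSO stocks diluted in medium, 48 h exposure. Fixation in cold TCA (final 10% adherent, 16% suspension), 0.4% SRB stain, solubilised in 10 mM Tris base, A515. Percent growth computed against control and time-zero.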

[2] = test system: SW-620; assay: Cytotoxicity against human SW620 cells assessed as cell growth at 10^-5 M after 48 hrs by SRB assay; conditions: SW-620, 48 h, read-out: Activity
[3] = test system: OVCAR-8; assay: Growth inhibition of human OVCAR8 cells after 48 hrs by SRB assay; conditions: OVCAR-8, 48 h; for CC50: read-out: LC50 (the source's name)
Outline: (§2)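 Adherent NCI-60 lines grown in RPMI 1640 with 5% FBS, seeded at 5000–40,000 cells/well, and preincubated 24 h at 37 °C, 5% CO2. Compound, stocked in DMSO, given either once at 10^-5 M or at five 10-fold dilutions for 48 h. Cells fixed with cold TCA (final 10%), stained with 0.4% SRB, and read at 515 nm. GI50 taken as 50% reduction in net protein increase versus time-zero and control plates.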

[4] = test system: OVCAR-3; assay: Cytotoxicity against human OVCAR3 cells assessed as cell growth at 10^-6 M after 48 hrs by SRB assay; conditions: OVCAR-3, 48 h, read-out: Activity
[5] = test system: TK-10; assay: Cytotoxicity against human TK10 cells assessed as cell growth at 10^-7 M after 48 hrs by SRB assay; conditions: TK-10, 48 h, read-out: Activity
[6] = test system: NCI-H226; assay: Cytotoxicity against human NCI-H226 cells assessed as cell growth at 10^-6 M after 48 hrs by SRB assay; conditions: NCI-H226, 48 h, read-out: Activity
[7] = test system: U-251; assay: Cytotoxicity against human U251 cells assessed as cell growth at 10^-8 M after 48 hrs by SRB assay; conditions: U-251, 48 h, read-out: Activity
[8] = test system: HCT-15; assay: Cytotoxicity against human HCT15 cells assessed as cell growth at 10^-7 M after 48 hrs by SRB assay; conditions: HCT-15, 48 h, read-out: Activity
Outline: (§3)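 NCI-60 five-dose screen. Cells were grown in RPMI 1640 with 5% FBS and seeded at 5000–40,000 cells/well according to doubling time. They were pre-incubated 24 h at 37 °C in 5% CO₂, and time-zero (Tz) plates were TCA-fixed at drug addition. Five 10-fold dilutions of DMSO stock were applied for 48 h. Read-out was SRB staining, 515 nm absorbance, with percent growth calculated versus Tz and untreated control.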

[9] = test system: DU-145; assay: Cytotoxicity against human DU145 cells assessed as cell growth at 10^-6 M after 48 hrs by SRB assay; conditions: DU-145, 48 h, read-out: Activity; outline: as §1
[10] = test system: TK-10; assay: Cytotoxicity against human TK10 cells assessed as cell growth at 10^-6 M after 48 hrs by SRB assay; conditions: TK-10, 48 h, read-out: Activity
[11] = test system: HCC 2998; assay: Cytotoxicity against human HCC2998 cells assessed as cell growth at 10^-5 M after 48 hrs by SRB assay; conditions: HCC 2998, 48 h, read-out: Activity; outline: as §3
[12] = test system: HL-60; assay: Growth inhibition of human HL60 cells after 48 hrs by SRB assay; conditions: HL-60, 48 h
Outline: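 Leukemia suspension lines grown in RPMI 1640 with 5% FBS, seeded at 5000–40,000 cells/well, and preincubated 24 h at 37 °C, 5% CO2. Compound, stocked in DMSO, given either once at 10^-5 M or at five 10-fold dilutions for 48 h. Settled cells fixed with 80% TCA (final 16%), stained with SRB, and read at 515 nm. GI50 calculated against time-zero and control growth.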

[13] = test system: MDA-MB-468; assay: Cytotoxicity against human MDA-MB-468 cells assessed as cell growth at 10^-7 M after 48 hrs by SRB assay; conditions: MDA-MB-468, 48 h, read-out: Activity
[14] = test system: DU-145; assay: Cytotoxicity against human DU145 cells assessed as cell growth at 10^-5 M after 48 hrs by SRB assay; conditions: DU-145, 48 h, read-out: Activity; outline: as §1
[15] = test system: UACC-62; assay: Cytotoxicity against human UACC62 cells assessed as cell growth at 10^-6 M after 48 hrs by SRB assay; conditions: UACC-62, 48 h, read-out: Activity
[16] = test system: KM12; assay: Cytotoxicity against human KM12 cells assessed as cell growth at 10^-4 M after 48 hrs by SRB assay; conditions: KM12, 48 h, read-out: Activity
[17] = test system: OVCAR-4; assay: Cytotoxicity against human OVCAR4 cells assessed as cell growth at 10^-5 M after 48 hrs by SRB assay; conditions: OVCAR-4, 48 h, read-out: Activity
[18] = test system: 786-0; assay: Cytotoxicity against human 786-0 cells assessed as cell growth at 10^-8 M after 48 hrs by SRB assay; conditions: 786-0, 48 h, read-out: Activity; outline: as §1
[19] = test system: M14; assay: Cytotoxicity against human M14 cells assessed as cell growth at 10^-4 M after 48 hrs by SRB assay; conditions: M14, 48 h, read-out: Activity
[20] = test system: SK-MEL-28; assay: Cytotoxicity against human SK-MEL-28 cells assessed as cell growth at 10^-4 M after 48 hrs by SRB assay; conditions: SK-MEL-28, 48 h, read-out: Activity
[21] = test system: IGROV-1; assay: Cytotoxicity against human IGROV1 cells assessed as cell growth at 10^-7 M after 48 hrs by SRB assay; conditions: IGROV-1, 48 h, read-out: Activity
[22] = test system: A498; assay: Cytotoxicity against human A498 cells assessed as cell growth at 10^-5 M after 48 hrs by SRB assay; conditions: A498, 48 h, read-out: Activity; outline: as §1
[23] = test system: HCT-116; assay: Cytotoxicity against human HCT116 cells assessed as cell growth at 10^-8 M after 48 hrs by SRB assay; conditions: HCT-116, 48 h, read-out: Activity; outline: as §3
[24] = test system: PC-3; assay: Cytotoxicity against human PC3 cells assessed as cell growth at 10^-6 M after 48 hrs by SRB assay; conditions: PC-3, 48 h, read-out: Activity
[25] = test system: IGROV-1; assay: Cytotoxicity against human IGROV1 cells assessed as cell growth at 10^-4 M after 48 hrs by SRB assay; conditions: IGROV-1, 48 h, read-out: Activity; outline: as §3
[26] = test system: HT-29; assay: Cytotoxicity against human HT-29 cells assessed as cell growth at 10^-4 M after 48 hrs by SRB assay; conditions: HT-29, 48 h, read-out: Activity; outline: as §3
[27] = test system: UO-31; assay: Growth inhibition of human UO31 cells after 48 hrs by SRB assay; conditions: UO-31, 48 h; outline: as §2
[28] = test system: UO-31; assay: Cytotoxicity against human UO31 cells assessed as cell growth at 10^-4 M after 48 hrs by SRB assay; conditions: UO-31, 48 h, read-out: Activity

SMILES	growth at 100 µM [1]	growth at 10 µM [2]	GI50 [3]	TGI [3]	CC50 [3]	growth at 1 µM [4]	growth at 0.1 µM [5]	growth at 1 µM [6]	growth at 0.01 µM [7]	growth at 0.1 µM [8]	growth at 1 µM [9]	growth at 1 µM [10]	growth at 10 µM [11]	GI50 [12]	LC50 [12]	TGI [12]	growth at 0.1 µM [13]	growth at 10 µM [14]	growth at 1 µM [15]	growth at 100 µM [16]	further results
COc1ccc(-c2nn3cc(-c4ccc(O)cc4O)nc3s2)cc1	-9%	26%	2.63 µM	> 100 µM	> 100 µM	89%	105%	61%	97%	92%	91%	101%	34%	3.86 µM	> 100 µM	37.4 µM	78%	27%	81%	2%	growth at 10 µM [17]: -60%; growth at 0.01 µM [18]: 97%; growth at 100 µM [19]: -49%; growth at 100 µM [20]: -26%; growth at 0.1 µM [21]: 94%; growth at 10 µM [22]: -50%; growth at 0.01 µM [23]: 94%; growth at 1 µM [24]: 65%; growth at 100 µM [25]: -7%; growth at 100 µM [26]: -20%; GI50 [27]: 1.44 µM; LC50 [27]: > 100 µM; TGI [27]: 3.97 µM; growth at 100 µM [28]: -10%
COc1ccc(-c2nn3cc(-c4cccc(N)c4)nc3s2)cc1	-18%	40%	4.97 µM	23 µM	89.9 µM	86%	135%	58%	106%	106%	93%	118%	51%	1.77 µM	> 100 µM	37.7 µM	80%	41%	71%	-48%	growth at 10 µM [17]: 7%; growth at 0.01 µM [18]: 106%; growth at 100 µM [19]: -54%; growth at 100 µM [20]: -39%; growth at 0.1 µM [21]: 93%; growth at 10 µM [22]: -17%; growth at 0.01 µM [23]: 99%; growth at 1 µM [24]: 53%; growth at 100 µM [25]: -18%; growth at 100 µM [26]: -48%; GI50 [27]: 1.46 µM; LC50 [27]: 63.3 µM; TGI [27]: 10.2 µM; growth at 100 µM [28]: -63%
